Drawing on PubChem BioAssay AID504382 (The Scripps Research Institute Molecular Screening Center, 2011), this text covers fluorescence artifact activation for 27 compounds.

Hit rate of the full screen: of about 2,500 compounds, about 460 (18%) were called active.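 The calls were made as follows: active = mean activation above a cutoff of low control average plus 3 SD from the earlier screen (cut at about 12% in these data); inactive = the rest.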 These entries were drawn from the full list.

The experiment is described as follows: compound fluorescence interference without thin filaments, confirmation, artefact control for cardiac RTF calcium sensitizer project, biochemical (AID 504382). As to conditions: IANBD fluorescence interference counterscreen, buffer, EC20 Ca2+; at 7.2 µM; hits give high values; scaled: EC20 calcium 0, EC100 calcium 100. An outline of the steps:
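Technique: fluorescence, 480/540 nm / Medium: MOPS-based buffer with KCl, MgCl2, EGTA, NTA, DTT, pH 7.2 / Probe or stimulus: calcium at EC20 level, 0.472 mM final / Repeats: triplicate wells per compound / Times: 15 min compound exposure at 25 °C / Measure: compound fluorescence interference relative to control well signal range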
With `O=C(NN1C(=O)/C(=C/c2ccc(O)cc2)SC1=S)c1cccc(O)c1`, the fluorescence artifact activation was 0.01% (inactive).

In the case of `O=C(O)CCNc1cc(N2CCN(C(=O)c3ccco3)CC2)c2noc3c2c1C(=O)c1ccccc1-3`, the fluorescence artifact activation is -0.01% (inactive).

`COc1cc(/C=C/C(=O)CC(=O)/C=C/c2ccc(O)c(OC)c2)ccc1O`: the fluorescence artifact activation is 0.15% (inactive).

Regarding `CCSc1cc(N2CCCC2)nc(-c2ccc(Cl)cc2)n1`, the fluorescence artifact activation was 0.62% (inactive).

`CCOc1ccc(Cn2c3ccc(OC)cc3c3nc4ccccc4nc32)cc1`: the fluorescence artifact activation was 23.1% (active).

As to `O=C(O)c1ccc(NC(=S)NC(=O)c2ccc(-c3ccccc3)cc2)cc1`, the fluorescence artifact activation was 9.94% (inactive).

For the compound `CCN1C(=S)SC(=O)C1=C1C=C(C)N(Cc2ccco2)C(C)=C1`, the fluorescence artifact activation is 0.18% (inactive).

For the compound `Cc1[nH]c(C)c(S(=O)(=O)N2c3ccccc3CC2C)c1C(=O)N1CCCCC1` (configuration not stated), the fluorescence artifact activation is 43.6% (active).

Consider `CC(OC(=O)/C(C#N)=C/c1ccc(N(C)C)cc1)C(=O)N(C)Cc1ccccc1` (configuration not stated), for which the fluorescence artifact activation was 4.84% (inactive).

On to `C=CCn1c(COc2cccc(C)c2)nnc1SCn1nnc2ccccc2c1=O`, for which the fluorescence artifact activation was 0.03% (inactive).

Consider `O=C(COc1ccc(Cl)cc1[N+](=O)[O-])N1CCCCC1`, for which the fluorescence artifact activation was 18.1% (active).

For `COc1ccc(C)cc1NC(=O)C12CCC(C)(C(=O)O1)C2(C)C` (configuration not stated), the fluorescence artifact activation was 6.57% (inactive).

For `COc1ccc(-n2nnnc2SCC(=O)c2cc3ccccc3o2)cc1`, the fluorescence artifact activation was 12.4% (active).

On to `Cc1ccc(NC(=O)CN(C)C(=O)COC(=O)COc2ccc(C#N)cc2)cc1`, for which the fluorescence artifact activation is 0.42% (inactive).

On to `CN(C)c1ccc(/C=C2\SC(=S)N(Nc3ncc(C(F)(F)F)cc3Cl)C2=O)cc1`, for which the fluorescence artifact activation was 1.93% (inactive).

As for `CCc1nc(Nc2ccc(O)cc2)c2oc3ccccc3c2n1`, the fluorescence artifact activation is 20.3% (active).

Consider `CC(C)(CO)NCC#Cc1ccccc1`, for which the fluorescence artifact activation is -0.01% (inactive).

For the compound `CCOC(=O)C1=C(C)N=c2s/c(=C/c3ccc(OCC(=O)O)cc3)c(=O)n2C1c1ccc(SC)cc1` (configuration not stated), the fluorescence artifact activation was 0.15% (inactive).

For `N#CC12COC3(CCCCC3C1(C#N)C#N)OC2=N` (configuration not stated), the fluorescence artifact activation is 0.14% (inactive).

Turning to `O=C(NC1CCCCC1)C(c1ccc(F)cc1)N(Cc1ccccc1)C(=O)CN1C(=O)c2ccccc2S1(=O)=O` (configuration not stated), the fluorescence artifact activation is 27.8% (active).

`CCc1ccc2c(COC(=O)CNS(=O)(=O)c3ccc(NC(C)=O)cc3)cc(=O)oc2c1`: the fluorescence artifact activation was 2.6% (inactive).

For `COc1ccc(CC(=O)NNC(=O)c2ccncc2)cc1`, the fluorescence artifact activation is 0.18% (inactive).

For `CC(=O)Oc1ccc(N2C(=O)C3C(C2=O)C(C(=O)c2ccc(Cl)cc2)N2CCCC32)cc1` (configuration not stated), the fluorescence artifact activation is 12.2% (active).

Turning to `COc1ccc(OC)c(C2=C/C(=C/c3ccccn3)C(=O)O2)c1`, the fluorescence artifact activation is 0.07% (inactive).

For `CCN(CC)c1ccc(/C=C2/SC(=O)N(C(C)C)C2=O)o1`, the fluorescence artifact activation is 8.25% (inactive).

Regarding `Cc1[nH]c2ccccc2c1/C=C/c1cc[n+](C)cc1`, the fluorescence artifact activation is 3% (inactive).

`O=C(Nc1ccc2c(c1)OCO2)c1ccc2c(c1)OCO2`: the fluorescence artifact activation is 8.95% (inactive).
